Source: publication PMC3356046 (Frontiers in Oncology, 2011)

Tests used:
[1] = ref Wang et al., 2006b, Mi et al., 2008; cited from earlier work
[2] = tested on: BP3 human lymphoma cell line; experiment: Apoptosis, Annexin V-FITC and propidium iodide assay, BP3; type: cell-based
Procedure, shortened: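 BP3 diffuse large B-cell lymphoma cells were grown in RPMI 1640 with 10% FBS and penicillin/streptomycin, then exposed to varying concentrations of test compound for 1 day. They were stained with FITC-Annexin V and propidium iodide and analysed by flow cytometry. Annexin V-negative/PI-negative cells were scored viable. Mean of two independent experiments ± SE.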

| Structure (SMILES) | oral MTD [1] | cytotoxic activity against BP3 cell lines [2] |
| --- | --- | --- |
| Cc1cc2c(C(C)C)c(O)c(O)c(C=O)c2c(O)c1-c1c(C)cc2c(C(C)C)c(O)c(O)c(C=O)c2c1O [(−) Gossypol] | ~50 mg/kg |  |
| CN(C)CC[C@H](CSc1ccccc1)Nc1ccc(S(=O)(=O)NC(=O)c2ccc(N3CCN(Cc4ccccc4-c4ccc(Cl)cc4)CC3)cc2)cc1[N+](=O)[O-] [ABT-737] |  | no cytotoxic activity |
